The values below come from PMC4586255 (DNA repair, 2010).

Residues, ends and D or L forms follow the SMILES beside them.

For series [1], the system named is hEXO1. Conditions: hEXO1-hMLH1 interaction, ref [15], cited from earlier work.
Series [2] deals with PCNA (Homo sapiens, UniProt P12004). The series is described as follows: Isothermal titration calorimetry of hEXO1 peptides with purified PCNA. The format is binding. Conditions: ITC, 30 °C, pH 7.5; 18 μM PCNA, 200 μM p22; no dilution effects in pure buffer. Background: ITC needs no label: the signal is the heat of the interaction.
Chain of PCNA (P12004 whole entry): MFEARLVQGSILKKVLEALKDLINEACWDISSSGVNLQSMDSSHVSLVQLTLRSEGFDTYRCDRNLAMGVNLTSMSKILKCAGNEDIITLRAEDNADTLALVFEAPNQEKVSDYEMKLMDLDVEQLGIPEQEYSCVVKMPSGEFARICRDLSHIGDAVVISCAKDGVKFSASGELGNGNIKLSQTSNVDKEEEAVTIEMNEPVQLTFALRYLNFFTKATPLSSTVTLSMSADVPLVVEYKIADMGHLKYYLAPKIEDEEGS
Series [3] deals with PCNA replication foci in HCT116 cells. Put plainly: Co-localization with PCNA in replication foci in HCT116 cells. Format: cell-based. Conditions: HCT116 cell line (hMLH1 deficient); Fig. S5.
For series [4], the system named is PCNA replication foci in NIH3T3 cells. The format is cell-based, murine. Conditions: for foci formation and co-localization with PCNA during S-phase: 24–48 h. The procedure, abridged:
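Murine NIH3T3 cells were kept in DMEM with 10% FBS and penicillin/streptomycin at 37 °C, 10% CO₂. Cells (2*10⁵ per glass-bottom dish) were seeded 24 h before ExGen500 co-transfection with 3 μg total plasmid (CFP-PCNA plus YFP fusion). Confocal imaging at 24–48 h. Co-transfected cells were counted and binned by pattern, e.g. "no foci" (diffuse CFP-PCNA, diffuse nuclear YFP).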

[5] abbreviates: NIH3T3 cells co-transfected with CFP-PCNA.

hEXO1-hMLH1: hEXO1-hMLH1 complex: in series [1] (heteroduplex substrate), the “exonuclease activity on heteroduplex substrate” value is “inhibits exonuclease activity on a heteroduplex substrate”. Moreover, the “exonuclease activity on homoduplex substrate” value in series [1] (homoduplex substrate) is on record as “did not inhibit exonuclease activity on a homoduplex substrate”.

Turning to `CC[C@H](C)[C@H](NC(=O)[C@H](CCC(N)=O)NC(=O)[C@H](CC(C)C)NC(=O)CNC(=O)[C@@H]1CCCN1C(=O)[C@H](CCCCN)NC(=O)[C@@H](N)CC(N)=O)C(=O)N[C@@H](CCCCN)C(=O)N[C@@H](CC(C)C)C(=O)N[C@@H](CC(N)=O)C(=O)N[C@@H](CCC(=O)O)C(=O)N[C@@H](CC(C)C)C(=O)N[C@@H](Cc1c[nH]c2ccccc12)C(=O)N[C@@H](CCCCN)C(=O)N[C@@H](CC(N)=O)C(=O)N[C@@H](Cc1ccccc1)C(=O)NCC(=O)N[C@@H](Cc1ccccc1)C(=O)N[C@@H](CCCCN)C(=O)N[C@@H](CCCCN)C(=O)N[C@@H](CC(=O)O)C(=O)N[C@@H](CO)C(=O)O` [hEXO1 p22] (H-NKPGLQIKLNELWKNFGFKKDS-OH; N-terminus and C-terminus assumed), in series [2], the “heat exchange of binding reaction with PCNA” value is “exothermic heat exchange”.

human exonuclease 1 [YFP-hEXO1]: the “co-localization with PCNA in replication foci” value in series [3] is listed as “co-localize with PCNA in replication foci in the HCT116 cell line”. The “Small foci (CFP-PCNA)” value in series [4] (CFP channel (CFP-PCNA) in cells co-expressing the hEXO1 protein, early S-phase foci, 50 co-transfected cells) worked out at 28%. In series [4] (CFP channel (CFP-PCNA) in cells co-expressing the hEXO1 protein, late S-phase foci, 50 co-transfected cells), the “Large foci (CFP-PCNA)” value came out at 12%. Also, in series [4] (CFP channel (CFP-PCNA) in cells co-expressing the hEXO1 protein, mid S-phase foci, 50 co-transfected cells), the “Mid Foci (CFP-PCNA)” value was 14%. In series [4] (setting [5]), the “cells showing diffuse nuclear staining” value is 40%; the “foci formation and co-localization with PCNA during S-phase” value was “co-localize in discrete nuclear foci”. Besides, the sub-cellular localization result in series [4] (NIH3T3 cells, confocal imaging) is “only rarely observed in the cytoplasm”.

As for “hMSH6: fusion protein, CFP or YFP tagged MMR protein”, the “foci formation and co-localization with PCNA during S-phase” value in series [4] (setting [5]) is on record as “form PCNA co-localizing foci throughout S-phase”.
